Laboratory results published in article PMC4452124 (Toxicology research, 2014).
Read-outs that look alike come from different tables or passages of the source.

Assays:
[1] = target: T1, human BCRP (Homo sapiens, UniProt Q9UNQ0); experiment: biochemical
T1 sequence (Q9UNQ0 1-655): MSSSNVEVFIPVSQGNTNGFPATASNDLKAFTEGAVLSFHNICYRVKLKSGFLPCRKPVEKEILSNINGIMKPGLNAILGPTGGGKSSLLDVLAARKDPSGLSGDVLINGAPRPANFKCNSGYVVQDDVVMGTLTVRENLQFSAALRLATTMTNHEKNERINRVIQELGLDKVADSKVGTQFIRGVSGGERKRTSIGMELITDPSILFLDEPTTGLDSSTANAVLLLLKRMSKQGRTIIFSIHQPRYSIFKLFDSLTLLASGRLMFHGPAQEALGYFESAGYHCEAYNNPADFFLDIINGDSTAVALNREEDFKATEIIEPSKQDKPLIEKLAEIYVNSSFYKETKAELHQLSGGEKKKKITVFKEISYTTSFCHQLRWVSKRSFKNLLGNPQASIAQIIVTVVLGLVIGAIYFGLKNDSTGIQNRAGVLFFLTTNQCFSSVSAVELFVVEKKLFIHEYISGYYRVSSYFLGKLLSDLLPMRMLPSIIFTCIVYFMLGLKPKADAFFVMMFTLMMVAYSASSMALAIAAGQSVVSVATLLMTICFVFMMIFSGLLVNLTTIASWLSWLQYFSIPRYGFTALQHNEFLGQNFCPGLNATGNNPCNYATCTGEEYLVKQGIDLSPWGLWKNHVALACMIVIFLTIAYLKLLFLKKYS

[2] = target: T1, human BCRP; experiment: biochemical; remark: listed apart in the source
[3] = target: T2, BCRP in BeWo cells (Homo sapiens, UniProt Q9UNQ0)
T2 sequence (Q9UNQ0 1-655): T1 sequence (Q9UNQ0 1-655)

[4] = tested on: BCRP (wild-type); experiment: alamarBlue cell viability, HEK cells expressing WT BCRP; assay type: cell-based; settings: human
[5] = alamarBlue cell viability, HEK cells expressing empty vector; assay type: cell-based; settings: human
[6] = tested on: BCRP (Q141K variant); experiment: alamarBlue cell viability, HEK cells expressing Q141K BCRP; assay type: cell-based; settings: human
[7] = target: T3, WT BCRP in HEK cells (Homo sapiens, UniProt Q9UNQ0); experiment: Hoechst 33342 fluorescent substrate transport assay in WT BCRP HEK cells; assay type: cell-based; settings: Hoechst 33342 7 μM
T3 sequence (Q9UNQ0 1-655): T1 sequence (Q9UNQ0 1-655)

[8] = target: T2, BCRP in BeWo cells; experiment: Intracellular zearalenone accumulation by ELISA in BeWo cells; assay type: cell-based; settings: zearalenone 10 μM, Ko143 1 μM
[9] = tested on: BCRP protein expression in BeWo cells; experiment: Western blot of BCRP protein in BeWo cells after zearalenone exposure; assay type: cell-based, human; settings: 48 h, 1 or 10 μM
Summary of the method: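 BeWo choriocarcinoma cells grown in DMEM F-12 with 10% FBS and 1% penicillin-streptomycin at 37°C, 5% CO2, used at 80–90% confluence, then exposed to test compound (0, 1 or 10 μM). Lysate protein measured by BCA; 5 μg resolved on 4–12% Bis-Tris SDS gels and probed for BCRP (~72 kDa), with β-actin as loading control. Bands semi-quantified.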

[10] = target: T4, Bcrp (Mus musculus, UniProt Q7TMS5); experiment: Pilot study of plasma zearalenone in Bcrp-null versus wild-type mice; assay type: in vivo; settings: after oral dosing, pilot studies, data not shown
T4 sequence (Q7TMS5 1-657): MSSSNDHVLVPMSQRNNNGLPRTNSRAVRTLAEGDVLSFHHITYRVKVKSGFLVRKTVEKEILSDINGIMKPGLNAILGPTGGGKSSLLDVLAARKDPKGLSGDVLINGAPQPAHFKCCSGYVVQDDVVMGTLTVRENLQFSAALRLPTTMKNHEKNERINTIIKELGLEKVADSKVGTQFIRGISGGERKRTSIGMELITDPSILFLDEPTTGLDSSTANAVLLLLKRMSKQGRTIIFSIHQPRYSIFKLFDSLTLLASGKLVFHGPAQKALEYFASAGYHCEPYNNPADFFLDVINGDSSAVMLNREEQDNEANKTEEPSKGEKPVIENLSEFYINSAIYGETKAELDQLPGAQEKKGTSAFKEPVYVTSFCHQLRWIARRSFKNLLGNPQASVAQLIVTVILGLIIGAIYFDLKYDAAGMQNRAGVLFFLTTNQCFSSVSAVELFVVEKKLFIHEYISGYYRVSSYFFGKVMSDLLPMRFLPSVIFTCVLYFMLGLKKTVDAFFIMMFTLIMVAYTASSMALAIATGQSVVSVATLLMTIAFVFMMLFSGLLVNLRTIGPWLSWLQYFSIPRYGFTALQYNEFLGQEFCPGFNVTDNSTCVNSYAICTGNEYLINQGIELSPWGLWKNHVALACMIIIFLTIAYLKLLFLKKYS

[11] = target: T1, human BCRP; experiment: BCRP ATPase assay, activation of baseline activity; assay type: biochemical; settings: absence of sulfasalazine
[12] = target: T1, human BCRP
[13] = Inhibitory Concentration (IC50) Vesicle Assay, Lucifer yellow (50 μM) transport, 2 min, 37°C
[14] = BeWo cells, Hoechst 33342 15 μM

## CCCCC(C#N)(Cn1cncn1)c1ccc(Cl)cc1 (stereo not drawn) [Myclobutanil, myclobutanil]
[1]
  IC50: 79 µM
[2]; [13]
  IC50: 62.7 µM

## CCC[CH2][Sn]([CH2]CCC)[CH2]CCC [Tributyltin, tributyltin]
[2]; read-out: Inhibitory Concentration (IC50) Vesicle Assay, Lucifer yellow (50 μM) transport, 2 min, 37°C
  IC50: 30.5 µM
[3]; BeWo cells
  Increase in retention of Hoechst 33342: 50–100%
[3]; [14]
  Concentration that increased intracellular Hoechst 33342 fluorescence: ≥ 10 µM

## O=C1c2c(O)ccc(O)c2C(=O)c2c(NCCNCCO)ccc(NCCNCCO)c21 [Mitoxantrone, mitoxantrone, reference compound]
[4]
  CC50: 3.19 µM
[5]
  CC50: 0.34 µM
[6]
  CC50: 1.14 µM

## C[C@H]1CCCC(=O)CCC/C=C/c2cc(O)cc(O)c2C(=O)O1 [Zearalenone, zearalenone]
[4]
  CC50 at 72 h: 171 µM
[7]
  Concentrations that increased Hoechst accumulation: 10 to 100 µM
[1]
  IC50: 40.6 µM
[5]
  CC50 at 72 h: 45.6 µM
[8]
  Increase of intracellular zearalenone levels on BCRP inhibition with Ko143: 2.7 fold
[9]
  Effect on BCRP protein expression: did not alter BCRP protein expression
[2]; [13]
  IC50: 4.8 µM
[3]; [14]
  Concentration that increased intracellular Hoechst 33342 fluorescence: 50 µM
[6]
  CC50 at 72 h: 40.6 µM
[10]
  Plasma zearalenone levels, Bcrp-null mice compared to wild-types: ~ 10 fold

## C#CCOS(=O)OC1CCCCC1Oc1ccc(C(C)(C)C)cc1 (stereo not drawn) [Propargite, propargite]
[1]
  IC50: 2.6 µM
[2]; [13]
  IC50: 31.8 µM

## COc1ccc(C(c2ccc(OC)cc2)C(Cl)(Cl)Cl)cc1 [Methoxychlor, methoxychlor]
[1]
  IC50: 5.2 µM
[2]; [13]
  IC50: 38 µM
[3]; [14]
  Concentration that increased intracellular Hoechst 33342 fluorescence: 100 µM

## Fc1ccc([C@]2(Cn3cncn3)O[C@H]2c2ccccc2Cl)cc1 (racemic) [Epoxiconazole, epoxiconazole]
[1]
  IC50: > 100 µM
[2]; [13]
  IC50: 64.7 µM

## CC(C)(c1ccc(O)cc1)c1ccc(O)cc1 [Bisphenol A, bisphenol A]
[1]
  IC50: > 100 µM
[2]; [13]
  IC50: 55.5 µM
[3]; [14]
  Concentration that increased intracellular Hoechst 33342 fluorescence: 50 µM

## O=c1c(-c2ccc(O)cc2)coc2cc(O)cc(O)c12 [Genistein, genistein]
[11]
  Concentration that stimulated baseline ATPase activity: ≥ 0.01 µM
[12]
  Change in BCRP-mediated ATPase activity: no change in ATPase activity was detected
[2]; Inhibitory Concentration (IC50) Vesicle Assay
  IC50: 1.9 µM
[3]; human
  Concentration that increased intracellular Hoechst 33342 fluorescence: ≥ 10 µM
  Increase in retention of Hoechst 33342: 50–100%

## CCCC1COC(Cn2cncn2)(c2ccc(Cl)cc2Cl)O1 (stereo not drawn) [Propiconazole, propiconazole]
[1]
  IC50: 63.6 µM
[2]; [13]
  IC50: 51.3 µM

## CCCN(CCOc1c(Cl)cc(Cl)cc1Cl)C(=O)n1ccnc1 [Prochloraz, prochloraz]
[1]
  IC50: 42.6 µM
[2]; [13]
  IC50: 18.7 µM

## CC(C)(C)C(O)(CCc1ccc(Cl)cc1)Cn1cncn1 (stereo not drawn) [Tebuconazole, tebuconazole]
[1]
  IC50: > 100 µM
[2]; [13]
  IC50: 41.1 µM
